Data set [1] deals with Mycobacterium tuberculosis. Kind of data set: Antimycobacterial activity against Mycobacterium tuberculosis H37Rv after 7 days by microplate alamar blue assay. The note with it: 168 h. Type of data set: functional. The gist of the method:
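M. tuberculosis H37Rv inoculum taken from fresh LJ medium, resuspended in 7H9-S (7H9 broth, 0.1% casitone, 0.5% glycerol, OADC), adjusted to McFarland No. 1 and diluted 1:20. Two-fold serial dilutions were tested over a range of 25 to 0.78. Plates were incubated 7 days at 37 °C, then alamar blue was added and incubated overnight. Blue-to-pink colour change read as growth; MIC determined.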

The test system of data set [2] is Mycobacterium tuberculosis. The data set can be described thus: Inhibition of Mycobacterium tuberculosis GyrA/GyrB using relaxed pBR322 as substrate at 0.97 uM after 30 mins by DNA supercoiling assay. The gist of the method: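 Gyrase supercoiling reaction: GyrA/GyrB heterotetramer (1 U), relaxed pBR322, 1 mM ATP, HEPES-KOH pH 7.9 buffer, 30 min at 37 °C. Compounds were tested in a series of 250, 62.5, 15.6, 3.9 and 0.97. Products were resolved on 1% agarose with ethidium staining, and inhibition was quantified relative to control.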

A short description of data set [3]: Cytotoxicity against mouse RAW264.7 cells at 100 uM after 48 hrs by MTT assay. Type of data set: cell-based. The conditions noted are these: read-out: INH. The method, boiled down:
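Cells seeded at 5 × 10⁵ per well with test compound at a range of concentrations. Incubated 48 h at 37 °C under 5% CO₂/[…]. MTT reagent (10 mg mL⁻¹ stock) added about 4 h before the end. Plate centrifuged, supernatant removed and formazan dissolved in DMSO. Absorbance read at 560 nm against a blank. Triplicate wells per concentration.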
(Tetrazolium dyes change colour on reduction, which living cells bring about.)

The nature of data set [4]: Selectivity index, ratio of CC50 for mouse RAW264.7 cells to MIC for Mycobacterium tuberculosis H37Rv. The note with it: read-out: Selectivity Index. Type of data set: toxicity. The method, boiled down: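 Ratio of CC50 to MABA MIC against H37Rv. […] MTT was added 4 h before the end, formazan was dissolved in DMSO and absorbance read at 560 nm. Each concentration was run in triplicate.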

In data set [5] the test system is Mycobacterium tuberculosis. The data set can be described thus: (§1) Inhibition of Mycobacterium tuberculosis GyrA/GyrB using relaxed pBR322 as substrate after 30 mins by DNA supercoiling assay.
The nature of data set [6]: as §1.

In brackets after ≈: the same amount, converted by molar mass. Bounds are passed on as bounds.

In general, MIC refers to the least concentration at which growth counts as inhibited. A word on the inhibition: it is the share of the control response that was lost under treatment. A word on the IC50: it is the concentration that inhibits the measured activity by half. High values mean lower potency, low ones higher potency. Consider `COc1cnc2ccc(=O)n(CCN3CCC(NC(=O)Nc4ccc(F)cc4)CC3)c2c1`, for which, in data set [1], 0.62 µM (≈ 0.272 µg/mL) was the least that counted as inhibitory (MIC). For the same compound, the inhibition in data set [2] was over 82%; in data set [5] it was “Dose-dependent effect”. The cytotoxicity at 48 h, 100 µM in data set [3] worked out at 31.5%. Besides, in data set [4], the selectivity ratio was over 161. The same compound had a half-maximal inhibitory concentration (IC50) in data set [6] of 78 nM.

Compound `O=C(Nc1ccc(Cl)cc1)NC1CCN(CCn2c(=O)ccc3ncc(F)cc32)CC1` registered an MIC in data set [1] of 1.29 µM (≈ 0.573 µg/mL). This compound also displayed an inhibition in data set [2] of over 69%. Besides, the cytotoxicity at 48 h, 100 µM in data set [3] was 25.7%. In addition, the selectivity ratio in data set [4] is over 77.5. In data set [6], this compound yielded a half-inhibitory concentration (IC50) of 300 nM.

In the case of `Cc1ccc(NC(=S)NC2CCN(CCn3c(=O)ccc4ncc(F)cc43)CC2)cc1`, the MIC in data set [1] worked out at 3.54 µM (≈ 1.56 µg/mL). In addition, the inhibition in data set [2] is over 66%. Besides, in data set [3], the cytotoxicity at 48 h, 100 µM is 38.6%. Besides, in data set [4], the selectivity ratio was over 28.2. In data set [6], the IC50 amounted to 3600 nM.

Compound `COc1cnc2ccc(=O)n(CCN3CCC(NC(=S)Nc4ccc(Cl)cc4)CC3)c2c1` yielded an MIC in data set [1] of 1.65 µM (≈ 0.779 µg/mL). The compound further displayed an inhibition in data set [2] of over 76%. In addition, the cytotoxicity at 48 h, 100 µM in data set [3] was 32.6%. In addition, the selectivity ratio in data set [4] is over 60.6. In data set [6], half-maximal inhibition (IC50) required 2300 nM.

Compound `COc1ccc(NC(=S)NC2CCN(CCn3c(=O)ccc4ncc(OC)cc43)CC2)cc1` gave a minimal inhibitory concentration (MIC) in data set [1] of 13.2 µM (≈ 6.17 µg/mL). Moreover, in data set [2], the inhibition was over 79%. Besides, in data set [3], the cytotoxicity at 48 h, 100 µM was 41.5%. The selectivity ratio in data set [4] is over 7.58. For the same compound, in data set [6], the IC50 was found to be 8600 nM.

The compound `COc1ccc(NC(=O)NC2CCN(CCn3c(=O)ccc4ncc(F)cc43)CC2)cc1` registered an MIC in data set [1] of 3.23 µM (≈ 1.42 µg/mL). In data set [2], this compound displayed an inhibition of over 72%. In addition, the cytotoxicity at 48 h, 100 µM in data set [3] amounted to 25.5%. Also, the selectivity ratio in data set [4] was over 30.9. In data set [6], the concentration for half-maximal inhibition (IC50) amounted to 2200 nM.

For `COc1cnc2ccc(=O)n(CCN3CCC(NC(=S)Nc4ccc([N+](=O)[O-])cc4)CC3)c2c1`, the MIC in data set [1] came to 6.46 µM (≈ 3.12 µg/mL). The compound also displayed an inhibition in data set [2] of over 77%. The cytotoxicity at 48 h, 100 µM in data set [3] stood at 35.8%. Also, in data set [4], the selectivity ratio is over 15.5. Further, the IC50 in data set [6] was 3900 nM.

In data set [1], `COc1ccc(NC(=O)NC2CCN(CCn3c(=O)ccc4ncc(OC)cc43)CC2)cc1` had an MIC of 3.78 µM (≈ 1.71 µg/mL). For the same compound, the inhibition in data set [2] is over 86%. Further, the cytotoxicity at 48 h, 100 µM in data set [3] turned out to be 29.4%. In addition, the selectivity ratio in data set [4] was over 26.4. Further, the half-inhibitory concentration (IC50) in data set [6] was determined as 200 nM.

In turn, `COc1cnc2ccc(=O)n(CCN3CCC(NC(=O)Nc4ccc([N+](=O)[O-])cc4)CC3)c2c1` gave an MIC in data set [1] of 3.94 µM (≈ 1.84 µg/mL). The inhibition in data set [2] was over 84%. In addition, the cytotoxicity at 48 h, 100 µM in data set [3] came out at 38.6%. Moreover, the selectivity ratio in data set [4] is over 25.4. The 50% inhibitory concentration (IC50) in data set [6] came out at 1910 nM.

Take `O=C(NCc1ccccc1)NC1CCN(CCn2c(=O)ccc3ncc(F)cc32)CC1`: it took 7.37 µM (≈ 3.12 µg/mL) to inhibit growth in data set [1] (MIC). The inhibition in data set [2] is over 91%. In addition, the cytotoxicity at 48 h, 100 µM in data set [3] is 27.4%. Moreover, the selectivity ratio in data set [4] is over 13.6. Moreover, in data set [6], the IC50 stood at 1500 nM.

`COc1cnc2ccc(=O)n(CCN3CCC(NC(=O)NCc4ccccc4)CC3)c2c1` came in with a minimum inhibitory concentration (MIC) in data set [1] of 13.4 µM (≈ 5.84 µg/mL). For the same compound, in data set [2], the inhibition was over 97%. Besides, the cytotoxicity at 48 h, 100 µM in data set [3] amounted to 28.3%. The selectivity ratio in data set [4] was over 7.45. In addition, the IC50 in data set [6] was 1870 nM.

Values taken from ChEMBL document CHEMBL3351599, “Extending the N-linked aminopiperidine class to the mycobacterial gyrase domain: pharmacophore mapping from known antibacterial leads” (Eur J Med Chem, 2014).
